Tested on: STAT3 and RAF/MEK/ERK pathways in SAS xenograft tumors
Test: Western blot of SAS xenograft tumor lysates
Assay type: in vivo, mice
Details: day 12, 6 hours after final administration
Summary of the method: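 Male BALB/c nude mice (6 weeks old) bearing subcutaneous SAS oral tumours; test compound (50 or 60 mg/kg), a kinase inhibitor (10 mg/kg), the combination or vehicle given orally, 5 days on/2 off from day 1 (palpable tumours). Day 12: tumours (n = 3) excised 6 h after last dose, snap-frozen, lysed; immunoblot for pY705-STAT3, STAT3, pT202/Y204-ERK1/2, ERK1/2, survivin, β-actin.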

For `CNC(=O)c1cc(Oc2ccc(NC(=O)Nc3ccc(Cl)c(C(F)(F)F)c3)cc2)ccn1` [Sorafenib], the “phospho‐ERK in tumor tissues” value was “clearly reduced”, the “phospho‐STAT3 in tumor tissues” value was “clearly reduced” and the “survivin in tumor tissues” value was “moderately suppressed”.
